One series has as its target CYP3A4 (Homo sapiens, UniProt P08684). Nature of the series: Inhibition of CYP3A4 assessed as time dependent inhibition of conversion of testosterone to 6-beta-hydroxy-testosterone at 10 uM. To be noted: probe testosterone. It is filed as ADME.
The next series concerns the target Cytochrome P450 3A4 (Homo sapiens, UniProt P08684). Nature of the series: Reversible inhibition of CYP3A4-mediated conversion of testosterone to 6-beta-hydroxy-testosterone after 30 mins. In kind it is ADME.
Series [1] deals with T1, Renin (Homo sapiens, UniProt P00797).
T1 sequence (P00797 whole entry): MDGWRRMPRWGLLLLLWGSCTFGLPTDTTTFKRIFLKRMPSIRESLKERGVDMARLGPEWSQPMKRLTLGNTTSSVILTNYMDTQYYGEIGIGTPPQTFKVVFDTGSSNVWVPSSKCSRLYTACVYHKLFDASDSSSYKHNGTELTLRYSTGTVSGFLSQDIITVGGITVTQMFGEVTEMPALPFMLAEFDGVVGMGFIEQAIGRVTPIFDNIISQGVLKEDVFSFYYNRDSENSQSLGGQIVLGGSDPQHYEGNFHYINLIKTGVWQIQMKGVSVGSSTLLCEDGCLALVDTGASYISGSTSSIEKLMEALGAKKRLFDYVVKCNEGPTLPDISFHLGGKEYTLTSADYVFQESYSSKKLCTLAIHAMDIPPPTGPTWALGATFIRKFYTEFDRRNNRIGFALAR
Nature of the series: Inhibition of human recombinant renin using DNP-Lys-His-Pro-Phe-His-Leu-Val-Ile-His-D,L-Amp as substrate after 3 hrs by fluorescence analysis. The procedure, abridged:
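Recombinant human renin at 100 pM, with or without inhibitor, and 6 µM Q-FRET substrate in 50 mM MOPS, 100 mM NaCl, pH 7.4, 0.002% Tween. Incubated at 37 °C for 3 h. Fluorescence (ex 328 / em 388 nm) was read at 0 and 3 h.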

The target of series [2] is T1, Renin. In words: Inhibition of human recombinant renin using QXL520-Lys-His-Pro-Phe-His-Leu-Val-Ile-His-Lys-(5-FAM) as substrate pretreated for 10 mins measured after 1 hr by fluorescence analysis in presence of human plasma.
Series [3] has as its target Voltage-gated inwardly rectifying potassium channel KCNH2 (Homo sapiens, UniProt Q12809). Nature of the series: Binding affinity to human Erg.
Series [4] relates to Rattus norvegicus. In words: Antihypertensive activity in double transgenic rat assessed as duration of decrease in blood pressure at 3 mg/kg, po. It is filed as functional.
Series [5] can be described thus: AUC in Sprague-Dawley rat at 3 mg/kg, po. It is filed as ADME, organism-based. To be noted: plasma. The arrangement: dose 3 mg/kg, route oral. The procedure, abridged:
(§1)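 Rats dosed orally at 3 mpk as a solution in 0.5% methyl cellulose.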

Series [6] can be described thus: Half life in Sprague-Dawley rat at 3 mg/kg, po and 0.5 mg/kg, iv. In kind it is ADME, organism-based. To be noted: in vivo. The procedure, abridged: as §1
Series [7] relates to Rattus norvegicus. In words: Antihypertensive activity in double transgenic rat assessed as decrease in blood pressure at 3 mg/kg, po. It is filed as functional.
Series [8] is described as follows: Clearance in Sprague-Dawley rat at 3 mg/kg, po and 0.5 mg/kg, iv. In kind it is ADME, organism-based. To be noted: in vivo.
Series [9] can be described thus: Oral bioavailability in Sprague-Dawley rat at 3 mg/kg. In kind it is ADME, organism-based. To be noted: in vivo. The procedure, abridged: as §1
Series [10] in a line: Volume of distribution at steady state in Sprague-Dawley rat at 3 mg/kg, po and 0.5 mg/kg, iv. In kind it is ADME, organism-based. As to conditions: in vivo, read-out: Vdss.

This note sets out measurements from ChEMBL document CHEMBL2016495, “Design and synthesis of potent, isoxazole-containing renin inhibitors” (Bioorg Med Chem Lett, 2012).

A value given as a limit tells only on which side of the number the result lay.

By inhibition is commonly meant the share of the control response that was lost under treatment. For orientation: IC50 means the concentration at which inhibition is half-maximal. In general, Ki refers to the equilibrium dissociation constant of an inhibitor or competing ligand from its target. The low end stands for a stronger hold on the target, the high end for a looser hold on the target. Usually AUC stands for the area under the concentration-time curve, a measure of exposure. In general, half-life refers to how long it takes for the measured level to halve. A high value points to slow loss. As a reminder, the bioavailability is dose-corrected exposure relative to a reference, in per cent. Read a low bioavailability as poor availability.

Sequence of CYP3A4 (P08684 whole entry): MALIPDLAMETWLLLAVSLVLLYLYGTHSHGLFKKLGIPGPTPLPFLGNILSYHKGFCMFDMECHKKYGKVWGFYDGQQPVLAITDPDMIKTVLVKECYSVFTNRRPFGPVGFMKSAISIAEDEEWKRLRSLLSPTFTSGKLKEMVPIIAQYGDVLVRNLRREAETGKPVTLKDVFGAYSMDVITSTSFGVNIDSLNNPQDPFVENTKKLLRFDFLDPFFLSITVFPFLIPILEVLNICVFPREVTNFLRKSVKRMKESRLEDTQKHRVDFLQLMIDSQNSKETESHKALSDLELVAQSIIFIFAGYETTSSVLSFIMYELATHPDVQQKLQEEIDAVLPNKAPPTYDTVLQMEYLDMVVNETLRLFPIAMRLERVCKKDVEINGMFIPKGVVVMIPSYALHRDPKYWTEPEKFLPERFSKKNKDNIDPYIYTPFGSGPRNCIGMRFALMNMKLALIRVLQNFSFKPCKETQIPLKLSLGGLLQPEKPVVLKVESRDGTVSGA
Sequence of Cytochrome P450 3A4 (P08684 whole entry): as above
Sequence of Voltage-gated inwardly rectifying potassium channel KCNH2 (Q12809 whole entry): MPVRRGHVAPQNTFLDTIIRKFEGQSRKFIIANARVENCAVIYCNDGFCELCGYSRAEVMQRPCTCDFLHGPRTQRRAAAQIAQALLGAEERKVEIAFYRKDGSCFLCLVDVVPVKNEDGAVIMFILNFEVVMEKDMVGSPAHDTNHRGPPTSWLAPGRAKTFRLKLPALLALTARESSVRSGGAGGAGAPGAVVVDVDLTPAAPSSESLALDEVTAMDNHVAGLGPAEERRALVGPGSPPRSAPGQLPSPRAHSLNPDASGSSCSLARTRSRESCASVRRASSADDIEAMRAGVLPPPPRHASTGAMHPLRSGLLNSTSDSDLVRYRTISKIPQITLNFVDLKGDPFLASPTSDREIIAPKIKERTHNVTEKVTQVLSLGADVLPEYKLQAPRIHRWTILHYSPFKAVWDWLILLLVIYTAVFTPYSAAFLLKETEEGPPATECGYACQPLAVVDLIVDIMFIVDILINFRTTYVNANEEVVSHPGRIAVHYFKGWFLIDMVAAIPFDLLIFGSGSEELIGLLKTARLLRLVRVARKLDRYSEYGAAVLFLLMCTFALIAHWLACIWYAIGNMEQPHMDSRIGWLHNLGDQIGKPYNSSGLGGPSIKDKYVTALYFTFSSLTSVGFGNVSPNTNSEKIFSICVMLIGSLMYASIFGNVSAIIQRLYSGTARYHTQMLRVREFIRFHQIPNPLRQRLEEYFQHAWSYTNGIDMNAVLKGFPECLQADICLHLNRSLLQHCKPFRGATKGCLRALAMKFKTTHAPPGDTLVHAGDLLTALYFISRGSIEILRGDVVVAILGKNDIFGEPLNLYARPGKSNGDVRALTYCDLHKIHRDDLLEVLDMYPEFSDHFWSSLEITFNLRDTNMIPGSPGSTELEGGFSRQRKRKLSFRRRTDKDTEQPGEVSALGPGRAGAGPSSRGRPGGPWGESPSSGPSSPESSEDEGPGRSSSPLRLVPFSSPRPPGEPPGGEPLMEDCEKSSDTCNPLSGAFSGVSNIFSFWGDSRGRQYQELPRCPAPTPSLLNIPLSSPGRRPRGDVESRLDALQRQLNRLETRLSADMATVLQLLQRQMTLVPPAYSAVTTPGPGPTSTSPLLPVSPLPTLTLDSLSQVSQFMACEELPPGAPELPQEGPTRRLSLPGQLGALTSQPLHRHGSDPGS

As to `CO[C@]1(c2ccc(F)c(F)c2)CCNC[C@@H]1c1noc(-c2ccccc2CCNC(C)=O)c1Br`, the inhibition at 10 µM at CYP3A4 turned out to be 60%. Moreover, the IC50 against Cytochrome P450 3A4 was determined as 28 µM; at Renin [1] it was 0.17 nM.

For `CC(=O)NCCc1ccccc1-c1cc([C@H]2CNCC[C@]2(O)c2ccc(F)c(F)c2)no1`, on CYP3A4, the inhibition at 10 µM worked out at 21%. Moreover, the IC50 on Renin [2] was 0.331 µM; against Cytochrome P450 3A4 it was 32 µM; on Renin [1] it was 166 nM.

As for `CC(=O)NCCc1ccccc1-c1noc([C@H]2CNCC[C@]2(O)c2ccc(F)c(F)c2)c1Br`, at CYP3A4, the inhibition at 10 µM stood at 74%. In addition, on Cytochrome P450 3A4, 45 µM corresponded to half-maximal inhibition (IC50).

Regarding `O[C@]1(c2ccc(F)c(F)c2)CCNC[C@@H]1c1onc(-c2cccc3ccccc23)c1Br`, the inhibition at 10 µM on CYP3A4 is 67%. Also, the IC50 was above 50 µM against Cytochrome P450 3A4 and 0.06 nM on Renin [1]. The compound also showed a Ki in [3] of 4.2 µM.

Regarding `O[C@]1(c2ccc(F)c(F)c2)CCNC[C@@H]1c1onc(-c2ccccc2Cl)c1Br`, the inhibition at 10 µM at CYP3A4 came to 76%. The IC50 stood at 18 µM on Cytochrome P450 3A4 and 1.14 nM at Renin [1].

`CC(=O)NCCc1ccccc1-c1onc([C@H]2CNCC[C@]2(O)c2ccc(F)c(F)c2)c1C(C)O` (stereo partly drawn): the inhibition at 10 µM on CYP3A4 came out at 48%. At Cytochrome P450 3A4, this compound registered an IC50 above 50 µM.

`O[C@]1(c2ccc(F)c(F)c2)CCNC[C@@H]1c1cc(-c2ccc(F)cc2Cl)no1`: at CYP3A4, the inhibition at 10 µM stood at 36%. Also, the IC50 is above 9.5 µM at Renin [2] and 7 µM at Cytochrome P450 3A4.

Regarding `COC[C@H](C)COCc1ccc([C@@]2(O)CCNC[C@@H]2c2noc(-c3ccccc3CCNC(C)=O)c2Br)cc1`, the Time in the series with Rattus norvegicus [4] was 8 h. In addition, the inhibition at 10 µM on CYP3A4 worked out at 10%. In addition, the values for the IC50 at Renin [2], on Cytochrome P450 3A4 and on Renin [1] were 0.00067 µM, 29 µM and 0.26 nM, respectively. Moreover, in series [5], the AUC amounted to 0.13 µM·h. In series [3], this compound showed a Ki of 31.2 µM. Also, the half-life in [6] was 1.4 h. In addition, in the series with Rattus norvegicus [7], the Activity is on record as 27 mmHg. Besides, the clearance in [8] came out at 124 mL/min/kg. The bioavailability in [9] came out at 18%. Further, the Vd in series [10] is 12 L/kg.

Regarding `CC(=O)NCCc1ccccc1-c1onc([C@H]2CNCC[C@]2(O)c2ccc(F)c(F)c2)c1Br`, in the series with Rattus norvegicus [4], the Time came to 18 h. Besides, the inhibition at 10 µM at CYP3A4 came to 68%. Besides, the IC50 worked out at 33 µM on Cytochrome P450 3A4 and 0.27 nM on Renin [1]. Also, the AUC in series [5] came to 0.14 µM·h. For the same compound, in [6], the half-life was 5.7 h. Also, the Activity with Rattus norvegicus [7] was 44 mmHg. For the same compound, the clearance in [8] was determined as 108 mL/min/kg. For the same compound, the bioavailability in series [9] is 16%. Besides, the Vd in [10] is 36 L/kg.

Consider `O[C@]1(c2ccc(F)c(F)c2)CCNC[C@@H]1c1cc(-c2ccc(F)cc2Br)no1`, for which, on CYP3A4, the inhibition at 10 µM worked out at 22%. Also, half-maximal inhibition against Cytochrome P450 3A4 (IC50) required 3 µM. The compound further showed a Ki in series [3] of 1.7 µM.

`CC(=O)NCCc1ccccc1-c1onc([C@H]2CNCC[C@]2(C(N)=O)c2ccc(F)c(F)c2)c1Br`: the IC50 turned out to be 0.0006 µM at Renin [2] and 0.22 nM at Renin [1]. The compound further displayed a Ki in series [3] of 30 µM.

Turning to `O[C@]1(c2ccc(F)c(F)c2)CCNC[C@@H]1c1cc(-c2c(Cl)cccc2Cl)on1`, the inhibition at 10 µM at CYP3A4 was 60%. The IC50 was above 9.5 µM on Renin [2] and 17 µM on Cytochrome P450 3A4. The compound further came in with a Ki in [3] of 9.8 µM.

Regarding `O[C@]1(c2ccc(F)c(F)c2)CCNC[C@@H]1c1onc(-c2cccc(Cl)c2Cl)c1Br`, the inhibition at 10 µM at CYP3A4 was determined as 60%. The same compound showed an IC50 against Cytochrome P450 3A4 of 19 µM.

For `CC(=O)NCCc1ccccc1-c1onc([C@H]2CNCC[C@]2(OCC(O)CO)c2ccc(F)c(F)c2)c1Br` (stereo partly drawn), the inhibition at 10 µM at CYP3A4 was 18%. Besides, the IC50 against Cytochrome P450 3A4 was above 50 µM. In series [3], this compound displayed a Ki above 60 µM. The half-life in series [6] was 1.9 h. The clearance in [8] was 70 mL/min/kg. The compound further came in with a bioavailability in series [9] of 0%. Also, the Vd in series [10] was determined as 12 L/kg.

For `CC(=O)NCCc1ccccc1-c1onc([C@H]2CNCC[C@]2(O)c2ccc(F)c(F)c2)c1Cl`, at CYP3A4, the inhibition at 10 µM is 74%. Moreover, the IC50 was above 50 µM against Cytochrome P450 3A4 and 0.73 nM on Renin [1].

In the case of `CC(=O)NCCc1ccccc1-c1onc([C@H]2CNCC[C@@H]2c2ccc(F)c(F)c2)c1Br`, the inhibition at 10 µM on CYP3A4 turned out to be 75%. This compound yielded a 50% inhibitory concentration (IC50) on Cytochrome P450 3A4 of 13 µM. For the same compound, the Ki in series [3] was 19.5 µM.

As for `Cc1cccc(-c2noc([C@H]3CNCC[C@]3(O)c3ccc(F)c(F)c3)c2Br)c1C`, on CYP3A4, the inhibition at 10 µM was determined as 77%. Moreover, at Cytochrome P450 3A4, the IC50 was found to be 20 µM. This compound gave a Ki in series [3] of 6 µM.

`CC(=O)NCCc1cc(F)ccc1-c1onc([C@H]2CNCC[C@]2(O)c2ccc(F)c(F)c2)c1Br`: the inhibition at 10 µM at CYP3A4 came to 78%. Moreover, the IC50 on Renin [2] came to 0.0007 µM; against Cytochrome P450 3A4, 45 µM.

As for `CC(=O)NCCc1ccccc1-c1ccc([C@H]2CNCC[C@@H]2c2ccc(F)c(F)c2)c(Cl)c1`, the IC50 against Cytochrome P450 3A4 was determined as 20 µM.

On to `O[C@]1(c2ccc(F)c(F)c2)CCNC[C@@H]1c1cc(-c2c(Cl)cccc2Cl)no1`, for which the inhibition at 10 µM on CYP3A4 was 59%. The IC50 against Cytochrome P450 3A4 stood at 8 µM. This compound registered a Ki in series [3] of 2.8 µM.

In the case of `CC(=O)NCCc1ccccc1-c1onc([C@H]2CNCC[C@]2(O)c2ccc(F)c(F)c2)c1C(C)=O`, the inhibition at 10 µM at CYP3A4 turned out to be 32%. The compound also returned an IC50 against Cytochrome P450 3A4 of 8 µM.

As for `O[C@]1(c2ccc(F)c(F)c2)CCNC[C@@H]1c1onc(-c2c(Cl)cccc2Cl)c1Br`, the inhibition at 10 µM at CYP3A4 stood at 82%. Moreover, inhibition against Cytochrome P450 3A4 was half-maximal at 15 µM (IC50). Also, the Ki in series [3] came out at 3.9 µM.
